Activity calls are given as the source filed them. No cut-off for these calls is given here.
Tests used:
[1] = biological target: T1, 3-phosphoinositide-dependent protein kinase 1 (Homo sapiens) (UniProt O15530); assay: Activation of PDK1 in IGF-I-stimulated HEK293 cells assessed as decrease of phosphorylation of PKB T-loop at 50 uM after 2 hrs by Western blot analysis; type: cell-based
T1 sequence (whole entry): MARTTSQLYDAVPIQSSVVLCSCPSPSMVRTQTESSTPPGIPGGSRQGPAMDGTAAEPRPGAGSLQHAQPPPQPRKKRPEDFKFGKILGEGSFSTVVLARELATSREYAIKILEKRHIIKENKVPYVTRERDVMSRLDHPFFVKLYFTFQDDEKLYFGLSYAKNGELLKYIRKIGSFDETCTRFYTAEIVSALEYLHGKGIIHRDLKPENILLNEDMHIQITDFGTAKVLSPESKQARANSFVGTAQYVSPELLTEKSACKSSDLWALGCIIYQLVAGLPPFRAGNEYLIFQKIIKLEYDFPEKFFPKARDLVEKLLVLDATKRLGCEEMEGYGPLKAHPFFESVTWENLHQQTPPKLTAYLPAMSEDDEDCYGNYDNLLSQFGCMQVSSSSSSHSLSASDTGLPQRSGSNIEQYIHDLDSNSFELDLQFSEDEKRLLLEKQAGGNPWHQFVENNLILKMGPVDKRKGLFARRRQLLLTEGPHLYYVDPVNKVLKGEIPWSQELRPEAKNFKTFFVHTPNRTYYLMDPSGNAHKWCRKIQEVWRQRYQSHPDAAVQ
Method in brief: (§1)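 HEK293 cells in DMEM with 10% FBS were serum-starved 24 h, then given 50 μM compound or DMSO for 2 h and stimulated with IGF-I (10 ng/mL) for 20 min. For S6K and PKCζ, cells were first transiently transfected with GST-fusions of full-length S6K[T412E] and PKCζ (PEI). These proteins were pulled down on glutathione sepharose and immunoblotted for activation-loop phosphorylation (S6K Thr229, PKCζ Thr410), normalized to anti-GST. For PKB, untransfected cell lysates were immunoblotted with phospho-specific antibodies.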

[2] = tested on: L6; assay: Prodrug conversion in rat L6 cells assessed as reduction half life of prodrug at 20 uM […] by mass spectroscopy analysis; type: ADME, cell-based; details: l6, 20 µM
[3] = Hydrolysis half life of the compound; type: physicochemical
Method in brief: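 Chemical stability of the ester prodrug was measured in cell-free medium at 37 °C, giving the half-life of spontaneous hydrolysis.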

[4] = biological target: T1, 3-phosphoinositide-dependent protein kinase 1 (Homo sapiens); assay: Activation of PDK1 in IGF-I-stimulated HEK293 cells assessed as decrease of phosphorylation of S6K activation loop at 50 uM after 2 hrs by Western blot analysis; type: cell-based; method in brief: as §1
[5] = tested on: L6; assay: Prodrug conversion in rat L6 cells assessed as production of 2-(3-Oxo-1-phenyl-3-(4-(trifluoromethyl)phenyl)propyl)malonic acid level at 20 uM after 1 hr by mass spectroscopy analysis; type: ADME, cell-based; details: l6, 1 h
Method in brief: (§2)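 Confluent rat L6 cells in serum-free DMEM were exposed to 20 μM ester prodrug for 5–90 min. Cells were then washed with cold PBS, trypsinized and counted. Carbamazepine was added as internal standard, and samples were acidified with HCl and extracted with ethyl acetate. Prodrug and free dicarboxylic acid were quantified by HPLC-MS/MS on a C18 column with TFA-containing gradients. DMSO-treated cells served as control.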

[6] = tested on: L6; assay: Prodrug conversion in rat L6 cells assessed as prodrug degradation at 20 uM after 1 hr by mass spectroscopy analysis; type: ADME, cell-based; details: l6, 1 h
[7] = tested on: L6; assay: Prodrug conversion in rat L6 cells assessed as production of 2-(3-Oxo-1-phenyl-3-(4-(trifluoromethyl)phenyl)propyl)malonic acid level in cytoplasm at 20 uM […] by HPLC analysis; type: ADME, cell-based; details: l6, 20 µM
[8] = biological target: T1, 3-phosphoinositide-dependent protein kinase 1 (Homo sapiens); assay: Activation of PDK1 in IGF-I-stimulated HEK293 cells assessed as decrease of phosphorylation of PKCzeta at Thr410 at 50 uM after 2 hrs by Western blot analysis; type: cell-based; method in brief: as §1
[9] = tested on: L6; assay: Prodrug conversion in rat L6 cells assessed as production of 2-(3-Oxo-1-phenyl-3-(4-(trifluoromethyl)phenyl)propyl)malonic acid level in cytoplasm at 20 uM […] by mass spectroscopy analysis relative to control; type: ADME, cell-based; details: l6, 20 µM
[10] = tested on: L6; assay: Cellular uptake in rat L6 cells at 20 uM after 5 mins by mass spectroscopy analysis; type: ADME, cell-based; details: l6, 5 min; method in brief: as §2

CC(=O)OCOC(=O)C(C(=O)OCOC(C)=O)C(CC(=O)c1ccc(C(F)(F)F)cc1)c1ccccc1 (stereo not given)
Activity [1]: inactive
t1/2 [2]: 4.3 min
half-life [3]: 4.8 h
Activity [4]: Active
Drug metabolism [5]: 80 µM
Drug metabolism [6]: > 90%
Drug metabolism [7]: Active
Activity [8]: inactive
fold change (FC) [9]: 67
Drug uptake [10]: Active
